Test results reported in paper PMC12219203 (Nature Communications, 2025).
Values belong to the molecule of their own block, whether it stands above or below them.

Legend:
Tlr4-/- BMDMs = experiment: Cytokine secretion by Tlr4-/- BMDMs; assay type: cell-based, mouse; conditions: ELISA, 24 h; GM 4 mM, MDP 0.4 mM, LPS 100 ng/mL, CpG 100 nM
Procedure, shortened: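 Murine BMDMs were differentiated 6 days in complete medium with 20 ng/mL GM-CSF or 10% L929 supernatant, then switched to serum-free IMDM and stimulated 24 h. Mouse TNF-α and IL-6 in culture supernatants were quantified by sandwich ELISA. Samples were prediluted in 1% BSA in PBS, pH 7.4, where needed.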

NOD2 = experiment: HEK-Blue NOD2 SEAP reporter assay; assay type: cell-based, human; conditions: MDP, M-AE 200 nM; GM, M 20 μM; 18 h
Procedure, shortened: (§1)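 HEK-Blue hNod1 or hNod2 cells were seeded at 50,000 cells/well in DMEM/10% FBS without selection antibiotics and stimulated at once for 18 h (n = 3). Supernatant was mixed 1:4 with Quanti-Blue and incubated 6 h at 37 °C, and absorbance was read at 620 nm. Values were blanked against water-treated wells, and the respective parental Null cell readouts were subtracted.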

NOD1 = NOD1 (Homo sapiens, UniProt Q9Y239); experiment: HEK-Blue NOD1 SEAP reporter assay; assay type: cell-based; conditions: GM, M 20 μM; 18 h
Procedure, shortened: as §1

RAW264.7 cells = experiment: Cytokine expression in RAW264.7 macrophages; assay type: cell-based, mouse; conditions: GM 1-4 mM, M 4 mM, 24 h
Procedure, shortened: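 RAW264.7 cells were kept in high-glucose IMDM with HEPES, 5% heat-inactivated FBS and penicillin/streptomycin at 37 °C, 5% CO2. They were exposed to test compounds for 24 h (n = 4). Total RNA was extracted with a column kit, and TNF-α and IL-6 transcripts were quantified by RT-qPCR using the 2-ΔΔCt method, normalised to β-act.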

[1] = test system: WT bone-marrow-derived macrophages (BMDMs); experiment: Cytokine gene expression in WT BMDMs; assay type: cell-based, mouse; conditions: GM 2-8 mM, M 8 mM
Procedure, shortened: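 Marrow was flushed from the femur and tibia of female SPF C57BL/6J mice and red cells were lysed (NH4Cl/KHCO3). Cells at 200,000 cells/mL were differentiated for 6 days in IMDM with 20 ng/mL GM-CSF or 10% L929 supernatant, then switched to serum-free IMDM. Test compounds were added for 24 h (n = 3). Cytokine transcripts were measured by RT-qPCR (2-ΔΔCt, normalised to β-act).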

RAW-Dual cells = experiment: TNF-α secretion by RAW-Dual WT cells, with or without TLR inhibitors; assay type: cell-based, mouse; conditions: inhibitor 10 μM, 1 h pre-incubation, then GM 2 mM, 24 h; ELISA
Procedure, shortened: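 RAW-Dual cells were seeded at 100,000 cells/well and pre-incubated 1 h with 10 μM TLR2 (CU_CPT22), TLR4 (TAK-242) or TLR7/9 (AT791) inhibitor. They were then stimulated with 2 mM test compound for 24 h. Supernatants were cleared at 16,000 × g and TNF-α was measured by sandwich ELISA.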

Incubation with 10% FBS = assay type: in vitro ADME, bovine; conditions: 37 C, 16 h, LC-MS

Sequence of NOD1 (Q9Y239 whole entry): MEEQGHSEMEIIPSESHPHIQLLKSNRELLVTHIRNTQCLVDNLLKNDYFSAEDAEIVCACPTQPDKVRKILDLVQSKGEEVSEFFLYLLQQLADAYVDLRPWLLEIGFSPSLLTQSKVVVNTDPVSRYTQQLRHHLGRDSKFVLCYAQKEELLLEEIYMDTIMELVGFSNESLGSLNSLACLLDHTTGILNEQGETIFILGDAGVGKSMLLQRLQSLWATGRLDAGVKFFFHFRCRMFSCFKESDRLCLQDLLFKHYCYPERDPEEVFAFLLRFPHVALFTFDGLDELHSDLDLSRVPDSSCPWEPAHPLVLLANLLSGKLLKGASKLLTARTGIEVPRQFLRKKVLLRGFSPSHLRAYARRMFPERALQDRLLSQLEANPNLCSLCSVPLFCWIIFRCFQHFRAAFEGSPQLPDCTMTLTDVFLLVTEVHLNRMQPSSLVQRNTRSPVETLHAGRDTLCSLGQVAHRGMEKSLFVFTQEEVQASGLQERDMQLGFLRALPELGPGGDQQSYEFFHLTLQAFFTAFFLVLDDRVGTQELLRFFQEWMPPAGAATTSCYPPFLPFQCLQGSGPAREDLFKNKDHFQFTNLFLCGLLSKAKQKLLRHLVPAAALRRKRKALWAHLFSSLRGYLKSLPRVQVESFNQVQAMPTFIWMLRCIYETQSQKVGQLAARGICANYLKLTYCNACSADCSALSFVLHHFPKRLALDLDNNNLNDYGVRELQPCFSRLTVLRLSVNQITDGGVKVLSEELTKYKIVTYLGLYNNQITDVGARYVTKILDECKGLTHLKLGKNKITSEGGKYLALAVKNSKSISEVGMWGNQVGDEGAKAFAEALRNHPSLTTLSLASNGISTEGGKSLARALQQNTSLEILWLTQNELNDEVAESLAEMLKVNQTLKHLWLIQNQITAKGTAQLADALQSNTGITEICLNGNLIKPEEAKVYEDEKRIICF

Molecule: CC(=O)N[C@H]1C(O)O[C@H](CO)[C@@H](O)[C@@H]1O[C@H](C)C(=O)N[C@@H](C)C(=O)N[C@H](CCC(=O)O)C(N)=O (stereo partly drawn) [MDP, N-acetylmuramyl-L-Ala-D-isoGln, reference compound]
- TNF-α and IL-6 production in Tlr4-/- BMDMs (in words) (Tlr4-/- BMDMs): still trigger comparable proinflammatory cytokine production

- NOD1 activation in HEK-Blue reporter cells (in words) (NOD1): unable to activate NOD1/2
Molecule: CC(=O)N[C@H]1C(O)O[C@H](CO)[C@@H](O)[C@@H]1O[C@H](C)C(=O)O (some centres unmarked) [M, N-acetylmuramic acid, reference compound]
- NOD2 activation in HEK-Blue reporter cells (in words) (NOD2): unable to activate NOD1/2
- Immuno-stimulatory activity (TNF-α, IL-6) in RAW264.7 (in words) (RAW264.7 cells): less potent
- Immuno-stimulatory activity (TNF-α, IL-6) in BMDMs (in words) [1]: less potent

Molecule: CCOC(=O)C1=CCCC[C@H]1S(=O)(=O)Nc1ccc(F)cc1Cl [TAK-242]
- Effect of TLR inhibitor on GM-triggered TNF-α production (RAW-Dual cells): suppressed GM-triggered TNF-α production

Molecule: CC(=O)N[C@H]1C(O)O[C@H](CO)[C@@H](O)[C@@H]1O[C@H](C)C(=O)N[C@@H](C)C(=O)N[C@H](CCC(=O)O)C(=O)O (some centres unmarked) [M-AE]
- NOD2 activation in HEK-Blue reporter cells (in words) (NOD2): potent NOD2 activation similar to the model ligand MDP

Molecule: M-AEKAA
- Degradation on incubation with 10% FBS (Incubation with 10% FBS): reliably yields the expected degradation products: M and AEKAA
